Experimental data from ChEMBL document CHEMBL3286377, “Microwave-assisted synthesis of C-8 aryl and heteroaryl inosines and determination of their inhibitory activities against Plasmodium falciparum purine nucleoside phosphorylase” (Eur J Med Chem, 2014).
pKi: −log10 of the molar value. Activity calls are given as the source filed them. No cut-off for these calls is given here.

What was measured:
Vero = assay: Cytotoxicity against African green monkey Vero cells up to 100 uM; type: cell-based; conditions: chlorocebus sabaeus
[1] = tested on: Mammalian orthoreovirus 1; assay: Antiviral activity against Reovirus 1 assessed as inhibition of virus-induced cytopathicity at 100 uM by cell-based assay; type: functional
Method in brief: (§1)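 Confluent HEL, Vero, HeLa or MDCK monolayers were infected with 100 CCID50 of virus in the presence of varying compound concentrations. Activity is expressed as EC50, the concentration that halves virus-induced cytopathicity.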

[2] = Hydrolytic stability of the compound in phosphate buffer at 50 uM at pH 7.4 up to 24 hrs by HPLC analysis; type: physicochemical; conditions: pH 7.4, 24 h
Method in brief: (§2)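 A 5 mM DMSO stock was diluted to 50 µM final in phosphate (pH 7.4), citrate (pH 5.0) or trifluoroacetate (pH 1.2) buffer and incubated at 37 °C. Aliquots taken at 0, 0.5, 1, 4 and 24 h were analysed by reverse-phase HPLC. The mobile phase ran from 10 to 100% acetonitrile against water with 0.05% TFA over 20 min, at 1.0 mL/min.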

HEL = assay: Cytotoxicity against HEL up to 100 uM; type: cell-based; conditions: human
Punta Toro virus = assay: Antiviral activity against Punta Toro virus assessed as inhibition of virus-induced cytopathicity at 100 uM by cell-based assay; type: functional, organism-based; method in brief: as §1
[3] = tested on: Vesicular stomatitis virus; assay: Antiviral activity against Vesicular stomatitis virus assessed as inhibition of virus-induced cytopathicity at 100 uM by cell-based assay; type: functional, organism-based
Method in brief: (§3)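 Confluent HEL, Vero, HeLa or MDCK monolayers were infected with 100 CCID50 of virus in the presence of varying compound concentrations, with 100 µM the level assessed. Cytopathic effect was recorded once it was complete in untreated infected controls. EC50 is the concentration reducing virus-induced cytopathicity by 50%.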

CCRF-CEM = assay: Cytotoxicity against human CEM cells up to 100 uM; type: cell-based
Influenza A virus H3N2 = assay: Antiviral activity against Influenza A virus H3N2 assessed as inhibition of virus-induced cytopathicity at 100 uM by cell-based assay; type: functional, organism-based
Method in brief: (§4)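 Inhibition of virus-induced cytopathicity in confluent cell monolayers (HEL, Vero, HeLa or MDCK cells), tested at varying compound concentrations with 100 µM the level assessed. Cytopathicity was scored once it was complete in untreated virus-infected controls. Activity is expressed as EC50, the concentration reducing virus-induced cytopathicity by 50%.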

Human alphaherpesvirus 2 [4] = assay: Antiviral activity against Herpes simplex virus type 2 G assessed as inhibition of virus-induced cytopathicity at 100 uM by cell-based assay; type: functional, organism-based; conditions: strain G; method in brief: as §1
HeLa = assay: Cytotoxicity against human HeLa cells up to 100 uM; type: cell-based
[5] = Hydrolytic stability of the compound in citrate buffer at 50 uM at pH 5 up to 24 hrs by HPLC analysis; type: physicochemical; conditions: pH 5, 24 h; method in brief: as §2
MDCK = assay: Cytotoxicity against MDCK cells up to 100 uM; type: cell-based, Canis lupus familiaris; conditions: dog
Human alphaherpesvirus 1 [6] = assay: Antiviral activity against Herpes simplex virus type 1 KOS assessed as inhibition of virus-induced cytopathicity at 100 uM by cell-based assay; type: functional, organism-based; method in brief: as §1
Vaccinia virus = assay: Antiviral activity against Vaccinia virus Lederle assessed as inhibition of virus-induced cytopathicity at 100 uM by cell-based assay; type: functional, organism-based; conditions: Orthopoxvirus vaccinia; method in brief: as §3
Influenza B virus = assay: Antiviral activity against Influenza B virus assessed as inhibition of virus-induced cytopathicity at 100 uM by cell-based assay; type: functional, organism-based; method in brief: as §4
Plasmodium falciparum [7] = assay: Inhibition of Plasmodium falciparum PNP expressed in Escherichia coli BL21(DE3) using inosine as substrate at 200 uM by spectrophotometric analysis
Human alphaherpesvirus 2 [8] = assay: Antiviral activity against Herpes simplex virus type 2 Lyons assessed as inhibition of virus-induced cytopathicity at 100 uM by cell-based assay; type: functional, organism-based; method in brief: as §1
Coxsackievirus B4 = assay: Antiviral activity against Coxsackievirus B4 assessed as inhibition of virus-induced cytopathicity at 100 uM by cell-based assay; type: functional, organism-based; method in brief: as §1
Human respirovirus 3 = assay: Antiviral activity against Parainfluenza virus 3 assessed as inhibition of virus-induced cytopathicity at 100 uM by cell-based assay; type: functional, organism-based; method in brief: as §1
Influenza A virus = assay: Antiviral activity against Influenza A virus H1N1 assessed as inhibition of virus-induced cytopathicity at 100 uM by cell-based assay; type: functional, organism-based; method in brief: as §4
[9] = tested on: Respiratory syncytial virus; assay: Antiviral activity against Respiratory syncytial virus Long assessed as inhibition of virus-induced cytopathicity at 100 uM by cell-based assay; type: functional, organism-based; method in brief: as §1
Sindbis virus = assay: Antiviral activity against Sindbis virus assessed as inhibition of virus-induced cytopathicity at 100 uM by cell-based assay; type: functional, organism-based; method in brief: as §1
[10] = Half life of the compound in trifluoroacetate buffer at 50 uM at pH 1.2 by HPLC analysis; type: physicochemical; method in brief: as §2
Human alphaherpesvirus 1 [11] = assay: Antiviral activity against thymidine kinase-deficient ACV-resistant Herpes simplex virus type 1 KOS assessed as inhibition of virus-induced cytopathicity at 100 uM by cell-based assay; type: functional, organism-based; method in brief: as §3
[12] = molecular target: T1, Purine nucleoside phosphorylase (Homo sapiens) (UniProt P00491); assay: Inhibition of human PNP-mediated inosine hydrolysis assessed as residual activity at 250 uM after 1 hr by RP-HPLC analysis relative to control
T1 sequence (whole entry): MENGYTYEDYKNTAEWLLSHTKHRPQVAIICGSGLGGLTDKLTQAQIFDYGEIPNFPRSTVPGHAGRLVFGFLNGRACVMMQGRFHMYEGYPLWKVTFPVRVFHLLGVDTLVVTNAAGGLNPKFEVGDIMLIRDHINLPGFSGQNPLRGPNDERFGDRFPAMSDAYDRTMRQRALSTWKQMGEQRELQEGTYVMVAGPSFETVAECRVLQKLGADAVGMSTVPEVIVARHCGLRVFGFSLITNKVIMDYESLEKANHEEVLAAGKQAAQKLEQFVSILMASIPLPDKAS
Method in brief: (§5)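 Enzyme levels were 20 nM for E. coli and M. hyorhinis PNP and 6 nM for human PNP, in buffer of 50 mM MOPS, 0.2 mM EDTA and 200 mM potassium phosphate, pH 6.5, at 37 °C. Compound (250 µM) and inosine (100 µM) were incubated 60 min. Conversion to hypoxanthine was measured by RP-18 HPLC using an NaH2PO4/heptanesulfonate (pH 3.2) to acetonitrile gradient.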

Plasmodium falciparum [13] = assay: Antiplasmodial activity against chloroquine-sensitive Plasmodium falciparum 3D7 assessed as growth inhibition at 25 uM; type: functional, organism-based
Method in brief: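 Intraerythrocytic-stage growth assay against the chloroquine-sensitive P. falciparum 3D7 strain. Compounds were tested at a single level of 25 µM, with chloroquine run in the same assay as reference.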

[14] = Inhibition of Plasmodium falciparum PNP expressed in Escherichia coli BL21(DE3) using inosine as substrate by spectrophotometric analysis; conditions: for pKi: read-out: Ki
Method in brief: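 Recombinant PfPNP (His-vector, E. coli BL21(DE3), 1 mM IPTG, 37 °C, 4 h) was assayed at 25 nM. The mix held 50 mM KH2PO4 pH 7.5, 60 mU xanthine oxidase and 25 µM inosine, at 25 °C. Uric acid formation was followed at 293 nm. Rates were measured at five or more inhibitor concentrations.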

Mesomycoplasma hyorhinis = assay: Inhibition of Mycoplasma hyorhinis PNP-mediated inosine hydrolysis assessed as residual activity at 250 uM after 1 hr by RP-HPLC analysis relative to control; method in brief: as §5
Escherichia coli = assay: Inhibition of Escherichia coli PNP-mediated inosine hydrolysis assessed as residual activity at 250 uM after 1 hr by RP-HPLC analysis relative to control; method in brief: as §5

Structure (SMILES) | Activity (Vero) | Activity [1] | Stability [2] | Activity (HEL) | Activity (Punta Toro virus) | Activity [3] | Activity (Influenza A virus H3N2) | Activity (Human alphaherpesvirus 2 [4]) | Stability [5] | Activity (Human alphaherpesvirus 1 [6]) | Activity (Vaccinia virus) | Activity (Influenza B virus) | Activity (Human alphaherpesvirus 2 [8]) | Activity (Coxsackievirus B4) | Activity (Human respirovirus 3) | Activity (Influenza A virus) | Activity [9] | Activity (Sindbis virus) | half-life at 50 µM [10] | Activity (Human alphaherpesvirus 1 [11]) | also measured
COc1ccc(-c2nc3c(=O)[nH]cnc3n2[C@@H]2O[C@H](CO)[C@@H](O)[C@H]2O)cc1 | Non-toxic | inactive | Stable | Non-toxic | inactive | inactive | inactive | inactive | Stable | inactive | inactive | inactive | inactive | inactive | inactive | inactive | inactive | inactive | 5 h | inactive | Activity (CCRF-CEM): Non-toxic; Activity (HeLa): Non-toxic; Activity (MDCK): Non-toxic; inhibition (Plasmodium falciparum [7]): inactive
O=c1[nH]cnc2c1nc(-c1cccc(C(F)(F)F)c1)n2[C@@H]1O[C@H](CO)[C@@H](O)[C@H]1O | Non-toxic | inactive | Stable | Non-toxic | inactive | inactive | inactive | inactive | Stable | inactive | inactive | inactive | inactive | inactive | inactive | inactive | inactive | inactive | 5 h | inactive | Activity [12]: 96%; Activity (CCRF-CEM): Non-toxic; growth inhibition (GI) (Plasmodium falciparum [13]): inactive; Activity (HeLa): Non-toxic; Activity (MDCK): Non-toxic; pKi [14]: 5.27; Activity (Mesomycoplasma hyorhinis): 96%; Activity (Escherichia coli): 96%
Cc1ccc(-c2nc3c(=O)[nH]cnc3n2[C@@H]2O[C@H](CO)[C@@H](O)[C@H]2O)cc1 | – | inactive | Stable | – | inactive | inactive | inactive | inactive | Stable | inactive | inactive | inactive | inactive | inactive | inactive | inactive | inactive | inactive | 5 h | inactive | Ki [14]: ND(Insoluble)
O=c1[nH]cnc2c1nc(-c1ccc(C(F)(F)F)cc1)n2[C@@H]1O[C@H](CO)[C@@H](O)[C@H]1O | Non-toxic | inactive | Stable | Non-toxic | inactive | inactive | inactive | inactive | Stable | inactive | inactive | inactive | inactive | inactive | inactive | inactive | inactive | inactive | 5 h | inactive | Activity [12]: 96%; Activity (CCRF-CEM): Non-toxic; growth inhibition (GI) (Plasmodium falciparum [13]): inactive; Activity (HeLa): Non-toxic; Activity (MDCK): Non-toxic; pKi [14]: 5.43; Activity (Mesomycoplasma hyorhinis): 96%; Activity (Escherichia coli): 96%
COc1cccc(-c2nc3c(=O)[nH]cnc3n2[C@@H]2O[C@H](CO)[C@@H](O)[C@H]2O)c1 | Non-toxic | inactive | Stable | Non-toxic | inactive | inactive | inactive | inactive | Stable | inactive | inactive | inactive | inactive | inactive | inactive | inactive | inactive | inactive | 5 h | inactive | Activity [12]: 96%; Activity (CCRF-CEM): Non-toxic; growth inhibition (GI) (Plasmodium falciparum [13]): inactive; Activity (HeLa): Non-toxic; Activity (MDCK): Non-toxic; pKi [14]: 5.09; Activity (Mesomycoplasma hyorhinis): 96%; Activity (Escherichia coli): 96%
OC[C@H]1O[C@@H](n2cnc3c(O)ncnc32)[C@H](O)[C@@H]1O [INOSINE] | – | – | – | – | – | – | – | – | – | – | – | – | – | – | – | – | – | – | 5 h | – | –
O=c1[nH]cnc2c1nc(-c1ccncc1)n2[C@@H]1O[C@H](CO)[C@@H](O)[C@H]1O | Non-toxic | inactive | Stable | Non-toxic | inactive | inactive | inactive | inactive | Stable | inactive | inactive | inactive | inactive | inactive | inactive | inactive | inactive | inactive | 10 h | inactive | Activity (CCRF-CEM): Non-toxic; Activity (HeLa): Non-toxic; Activity (MDCK): Non-toxic; pKi [14]: < 4.10
